Experimental data from ChEMBL document CHEMBL5252646, “Novel thienocycloalkylpyridazinones as useful scaffolds for acetylcholinesterase inhibition and serotonin 5-HT6 receptor interaction” (Bioorg Med Chem, 2023).
pIC50, pKi: −log10 of the molar value. Calls of active or inactive are those of the source. No cut-off for these calls is given here.

How the values were obtained:
[1] = target: T1, 5-hydroxytryptamine receptor 6 (Homo sapiens, UniProt P50406); test: Displacement of [3H]-LSD from human 5-HT6 receptor expressed in HEK cell membrane incubated for 60 mins by microplate beta scintillation counting analysis; format: cell membranes
Summary of the method: (§1)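 Membranes from HEK cells expressing human 5-HT6, 5 µg per well, with 2 nM [3H]-LSD, 60 min at 37 °C. Buffer 50 mM Tris-HCl, 10 mM MgCl2, 0.5 mM EDTA, pH 7.4. Nonspecific binding with 100 µM 5-HT. Filtered on GF/C, scintillation counted.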

[2] = target: T2, 5-hydroxytryptamine receptor 4 (Homo sapiens, UniProt Q13639); test: Antagonist activity at 5-HT4 receptor in human HeLa cells assessed as inhibition of intracellular calcium mobilization at 10 uM incubated for 2 hrs by FLIPR assay; format: cell-based
Summary of the method: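 HeLa cells stably expressing human 5-HT4, 20,000 per well, seeded the day before. Medium replaced with DMEM plus Calcium 6 dye, 2 h at 37 °C, then compounds and standard added. Intracellular calcium read by fluorescence (ex 480, em 540 nm) every second after a baseline. Duplicates.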

[3] = target: T3, 5-hydroxytryptamine receptor 7 (Homo sapiens, UniProt P34969); test: Displacement of [3H]SB269970 from human 5-HT7 receptor expressed in HEK cell membrane at 10 uM incubated for 60 mins by microplate beta scintillation counting analysis; format: cell membranes
Summary of the method: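 Membranes from HEK cells expressing human 5-HT7, 2 µg per well, with 2 nM [3H]-SB269970, 60 min at 37 °C. Buffer Tris-HCl 50 mM, 4 mM CaCl2, 1 mM ascorbic acid, 0.1 mM pargyline, pH 7.4. Nonspecific binding with 25 µM clozapine. Filtered, scintillation counted. Duplicates. Displacement as % at 10 µM.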

Acetylcholinesterase [4] = target: T4, Acetylcholinesterase (Homo sapiens, UniProt P22303); test: Inhibition of human AChE using acetylthiocholine iodide as substrate preincubated with enzyme for 20 mins followed by substrate addition and measured for 5 mins by Ellman's spectrophotometric method
[5] = target: T5, 5-hydroxytryptamine receptor 1A (Homo sapiens) (UniProt P08908); test: Displacement of [3H]-8-OH-DPAT from human 5-HT1A receptor expressed in HEK cell membrane at 10 uM incubated for 120 mins by microplate beta scintillation counting analysis; format: cell membranes
T5 sequence (whole entry): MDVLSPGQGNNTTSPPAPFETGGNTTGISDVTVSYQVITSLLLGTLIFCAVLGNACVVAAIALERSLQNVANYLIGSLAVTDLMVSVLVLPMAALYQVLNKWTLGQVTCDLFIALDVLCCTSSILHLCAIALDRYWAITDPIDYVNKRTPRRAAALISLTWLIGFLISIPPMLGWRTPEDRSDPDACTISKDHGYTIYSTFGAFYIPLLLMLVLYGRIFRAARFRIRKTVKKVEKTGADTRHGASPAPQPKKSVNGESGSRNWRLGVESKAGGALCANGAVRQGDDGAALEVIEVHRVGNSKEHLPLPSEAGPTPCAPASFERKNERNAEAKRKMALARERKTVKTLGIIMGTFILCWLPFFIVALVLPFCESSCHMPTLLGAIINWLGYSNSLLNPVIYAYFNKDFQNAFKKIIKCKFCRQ
Summary of the method: (§2)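 Membranes from HEK cells expressing human 5-HT1A, 10 µg per well, with 1 nM [3H]-8-OH-DPAT, 120 min at 37 °C. Buffer 50 mM Tris-HCl, 5 mM MgSO4, pH 7.4. Nonspecific binding with 10 µM 5-HT. Filtered on PEI-treated GF/C and washed, then scintillation counted. Duplicates.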

[6] = target: T3, 5-hydroxytryptamine receptor 7; test: Displacement of [3H]SB269970 from human 5-HT7 receptor expressed in HEK cell membrane incubated for 60 mins by microplate beta scintillation counting analysis; format: cell membranes
[7] = target: T6, 5-hydroxytryptamine receptor 1A (Homo sapiens, UniProt P08908); test: Displacement of [3H]-8-OH-DPAT from human 5-HT1A receptor expressed in HEK cell membrane incubated for 120 mins by microplate beta scintillation counting analysis; format: cell membranes; summary of the method: as §2
T6 sequence (P08908 whole entry): T5 sequence (whole entry)

Cholinesterase [8] = target: T7, Cholinesterase (Homo sapiens, UniProt P06276); test: Inhibition of human BChE using butyrylthiocholine iodide as substrate preincubated with enzyme for 20 mins followed by substrate addition and measured for 5 mins by Ellman's spectrophotometric method
Cholinesterase [9] = target: T7, Cholinesterase; test: Inhibition of human BChE using butyrylthiocholine iodide as substrate at 10 uM preincubated with enzyme for 20 mins followed by substrate addition and measured for 5 mins by Ellman's spectrophotometric method; details: time 25.0 min
[10] = target: T1, 5-hydroxytryptamine receptor 6; test: Displacement of [3H]-LSD from human 5-HT6 receptor expressed in HEK cell membrane at 10 uM incubated for 60 mins by microplate beta scintillation counting analysis; format: cell membranes; summary of the method: as §1
[11] = target: T2, 5-hydroxytryptamine receptor 4; test: Antagonist activity at 5-HT4 receptor in human HeLa cells assessed as inhibition of intracellular calcium mobilization incubated for 2 hrs by FLIPR assay; format: cell-based
Summary of the method: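 HeLa cells stably expressing human 5-HT4, seeded the day before at 20,000 cells/well. Medium replaced with DMEM plus Calcium 6 dye, then 2 h at 37 °C. Compounds and standard added afterwards. Fluorescence from intracellular calcium mobilization (ex 480 nm, em 540 nm) recorded every second after a baseline was set. Run in duplicate.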

Acetylcholinesterase [12] = target: T4, Acetylcholinesterase; test: Competitive inhibition of human AChE using acetylthiocholine iodide as substrate preincubated with enzyme for 20 mins followed by varing concentrations of substrate addition and measured for 5 mins by Lineweaver-Burk plot analysis
Summary of the method: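 Human AChE, Ellman spectrophotometric method in 96-well format, run in triplicate. Kinetics: six acetylthiocholine concentrations (0.033 to 0.2 mM) crossed with four inhibitor concentrations (0–300 nM). Analysed by the Michaelis-Menten approach; kinetic parameters from nonlinear regression.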

T2 sequence (Q13639 whole entry): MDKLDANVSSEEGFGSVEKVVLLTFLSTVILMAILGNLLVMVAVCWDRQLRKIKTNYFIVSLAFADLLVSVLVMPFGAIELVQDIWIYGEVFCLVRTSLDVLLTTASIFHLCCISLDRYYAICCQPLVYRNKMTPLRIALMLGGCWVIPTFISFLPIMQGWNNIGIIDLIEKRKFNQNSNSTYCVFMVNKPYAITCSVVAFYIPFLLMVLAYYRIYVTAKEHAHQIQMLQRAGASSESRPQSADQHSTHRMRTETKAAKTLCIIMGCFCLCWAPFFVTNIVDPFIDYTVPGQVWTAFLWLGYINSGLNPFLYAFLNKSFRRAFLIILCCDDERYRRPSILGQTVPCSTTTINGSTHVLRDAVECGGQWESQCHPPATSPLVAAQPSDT
T3 sequence (P34969 whole entry): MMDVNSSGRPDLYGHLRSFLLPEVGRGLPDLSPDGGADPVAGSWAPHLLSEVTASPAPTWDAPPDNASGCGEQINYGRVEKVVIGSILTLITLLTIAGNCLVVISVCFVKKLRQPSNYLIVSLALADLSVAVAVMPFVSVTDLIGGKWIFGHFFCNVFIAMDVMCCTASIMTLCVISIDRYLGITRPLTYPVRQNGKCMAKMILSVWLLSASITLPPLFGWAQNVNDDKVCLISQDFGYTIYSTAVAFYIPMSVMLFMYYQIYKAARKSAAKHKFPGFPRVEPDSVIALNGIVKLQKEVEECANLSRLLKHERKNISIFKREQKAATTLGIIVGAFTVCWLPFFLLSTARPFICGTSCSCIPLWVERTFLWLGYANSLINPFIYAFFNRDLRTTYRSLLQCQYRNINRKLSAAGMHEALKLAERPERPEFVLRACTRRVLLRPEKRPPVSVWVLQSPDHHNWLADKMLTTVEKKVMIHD
T7 sequence (P06276 whole entry): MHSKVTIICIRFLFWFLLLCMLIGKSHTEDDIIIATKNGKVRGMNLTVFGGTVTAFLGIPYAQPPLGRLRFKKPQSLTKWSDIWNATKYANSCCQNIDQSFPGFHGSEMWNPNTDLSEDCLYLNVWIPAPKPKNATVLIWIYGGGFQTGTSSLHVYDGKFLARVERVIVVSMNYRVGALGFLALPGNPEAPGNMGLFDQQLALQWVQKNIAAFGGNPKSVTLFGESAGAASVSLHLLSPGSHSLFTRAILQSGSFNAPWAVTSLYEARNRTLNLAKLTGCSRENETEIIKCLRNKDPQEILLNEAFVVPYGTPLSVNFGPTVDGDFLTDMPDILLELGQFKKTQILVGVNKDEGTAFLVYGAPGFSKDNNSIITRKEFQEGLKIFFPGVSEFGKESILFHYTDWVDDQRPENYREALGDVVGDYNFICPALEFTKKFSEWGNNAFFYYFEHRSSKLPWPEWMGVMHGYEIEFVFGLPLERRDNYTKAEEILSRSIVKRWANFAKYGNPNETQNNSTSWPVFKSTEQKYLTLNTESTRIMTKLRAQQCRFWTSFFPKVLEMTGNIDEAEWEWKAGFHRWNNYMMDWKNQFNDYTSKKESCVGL
T4 sequence (P22303 whole entry): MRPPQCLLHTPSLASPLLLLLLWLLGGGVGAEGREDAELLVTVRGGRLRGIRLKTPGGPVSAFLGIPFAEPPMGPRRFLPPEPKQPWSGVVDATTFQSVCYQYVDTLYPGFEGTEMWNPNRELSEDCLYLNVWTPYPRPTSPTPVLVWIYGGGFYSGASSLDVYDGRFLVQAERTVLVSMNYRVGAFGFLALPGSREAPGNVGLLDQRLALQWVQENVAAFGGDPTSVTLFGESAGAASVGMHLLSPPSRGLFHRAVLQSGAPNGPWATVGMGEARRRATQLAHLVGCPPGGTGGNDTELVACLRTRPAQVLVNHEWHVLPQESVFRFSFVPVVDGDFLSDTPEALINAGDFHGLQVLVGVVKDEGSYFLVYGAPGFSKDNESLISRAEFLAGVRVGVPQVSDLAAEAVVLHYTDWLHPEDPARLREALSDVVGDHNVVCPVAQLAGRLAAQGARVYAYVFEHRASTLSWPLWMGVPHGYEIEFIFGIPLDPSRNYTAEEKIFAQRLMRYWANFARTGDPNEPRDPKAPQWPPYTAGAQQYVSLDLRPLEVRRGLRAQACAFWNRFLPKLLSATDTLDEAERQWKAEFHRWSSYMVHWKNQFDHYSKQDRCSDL
T1 sequence (P50406 whole entry): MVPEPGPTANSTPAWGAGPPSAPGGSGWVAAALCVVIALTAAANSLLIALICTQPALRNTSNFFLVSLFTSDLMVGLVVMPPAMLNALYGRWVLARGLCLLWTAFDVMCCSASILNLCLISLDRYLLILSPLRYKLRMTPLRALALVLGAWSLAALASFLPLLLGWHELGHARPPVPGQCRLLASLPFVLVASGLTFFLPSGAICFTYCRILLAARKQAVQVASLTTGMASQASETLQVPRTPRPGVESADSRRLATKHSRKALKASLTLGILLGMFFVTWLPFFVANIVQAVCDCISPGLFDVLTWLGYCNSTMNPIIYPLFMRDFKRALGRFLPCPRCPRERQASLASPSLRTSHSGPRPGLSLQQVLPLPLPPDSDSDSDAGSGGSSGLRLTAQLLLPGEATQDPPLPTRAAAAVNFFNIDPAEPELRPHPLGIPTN

Compound | pKi [1] | inhibition [2] | inhibition [3] [%] | pIC50 (Acetylcholinesterase [4]) | inhibition [5] [%] | pKi [6] | pKi [7] | pIC50 (Cholinesterase [8]) | inhibition (Cholinesterase [9]) | inhibition [10] [%] | inhibition ([3]; filed as antagonist) [%] | pKi [11] | pKi (Acetylcholinesterase [12])
O=C1CC2CCc3ccsc3C2=NN1CCCCCCN1CCN(Cc2cccc3c2ccn3S(=O)(=O)c2ccccc2)CC1 (centres undefined) | 6.99 | 12% | 33 | 5.01 | 23 | – | – | – | – | – | – | – | –
O=C1CC2Cc3ccsc3C2=NN1CCCCCN1CCN(Cc2cccc3c2ccn3S(=O)(=O)c2ccccc2)CC1 (centres undefined) | 8.08 | inactive | – | 5.16 | – | 5.74 | 5.45 | – | – | – | – | – | –
O=C1CC2CCc3ccsc3C2=NN1Cc1ccc(CN2CCN(Cc3ccccc3)CC2)cc1 (centres undefined) | 5.90 | – | – | 5.44 | – | 5.68 | 6.10 | 5.01 | – | – | – | – | –
O=C1CC2Cc3ccsc3C2=NN1CCCCCCN1CCN(Cc2cccc3c2ccn3S(=O)(=O)c2ccccc2)CC1 (centres undefined) | 7.17 | inactive | 39 | 5.04 | – | – | 5.29 | – | – | – | – | – | –
O=C1CC2CCc3ccsc3C2=NN1CCCCCN1CCN(Cc2cccc3c2ccn3S(=O)(=O)c2ccccc2)CC1 (centres undefined) | 7.20 | inactive | – | 5.35 | 35 | 5.77 | – | – | – | – | – | – | –
O=C1CC2CCc3ccsc3C2=NN1CCCCN1CCN(Cc2ccccc2)CC1 (centres undefined) | 5.48 | – | – | 6.12 | – | 6.00 | 6.30 | – | 45% | – | – | – | –
CCN(CC)CCCCN1N=C2c3sccc3CCC2CC1=O (centres undefined) | – | – | 10 | 5.53 | – | – | 5.06 | – | inactive | 27 | – | – | –
O=C1CC2CCc3ccsc3C2=NN1CN1CCN(Cc2ccccc2)CC1 (centres undefined) | – | – | 23 | 4.87 | 24 | – | – | 5.25 | – | 28 | – | – | –
O=C1CC2Cc3ccsc3C2=NN1CCCCN1CCN(Cc2cccc3c2ccn3S(=O)(=O)c2ccccc2)CC1 (centres undefined) | 6.71 | 26% | – | 5.45 | – | 5.70 | 5.34 | – | – | – | – | – | –
O=C1CC2CCc3ccsc3C2=NN1CCCCN1CCCCC1 (centres undefined) | – | – | 18 | 5.68 | – | – | 5.37 | – | 9% | 30 | – | – | –
O=C1CC2CCc3ccsc3C2=NN1CCCCCCCN1CCN(Cc2cccc3c2ccn3S(=O)(=O)c2ccccc2)CC1 (centres undefined) | 7.06 | 16% | – | 5.34 | 33 | – | – | – | – | – | 43 | – | –
O=C1CC2Cc3ccsc3C2=NN1CCCCCCCN1CCN(Cc2cccc3c2ccn3S(=O)(=O)c2ccccc2)CC1 (centres undefined) | 7.10 | inactive | – | 5.14 | – | 5.42 | 5.18 | – | – | – | – | – | –
Cn1cc(C(=O)OCC2CCN(CCNS(C)(=O)=O)CC2)c2ccccc21 | – | – | – | – | – | – | – | – | – | – | – | 8.85 | –
O=C1CC2CCc3ccsc3C2=NN1CCCCN1CCCC1 (centres undefined) | – | – | 16 | 5.94 | – | – | 5.45 | – | 14% | 33 | – | – | –
O=C1CC2Cc3ccsc3C2=NN1CCCCN1CCN(Cc2ccccc2)CC1 (centres undefined) | 5.40 | – | – | 6.27 | – | 6.00 | 6.21 | – | 11% | – | – | – | –
O=C1CC2CCCc3ccsc3C2=NN1CCCCN1CCN(Cc2ccccc2)CC1 (centres undefined) | 5.84 | – | – | 5.91 | – | 6.01 | 6.38 | 5.38 | – | – | – | – | –
O=C1CC2CCc3ccsc3C2=NN1CCN1CCN(Cc2ccccc2)CC1 (centres undefined) | 5.78 | – | 26 | 6.77 | – | – | 5.96 | 5.29 | – | – | – | – | 6.91
O=C1CC2CCc3ccsc3C2=NN1CCCCN1CCN(Cc2cccc3c2ccn3S(=O)(=O)c2ccccc2)CC1 (centres undefined) | 6.63 | inactive | – | 5.12 | – | 5.70 | 5.55 | – | – | – | – | – | –
CN(C)CCCCN1N=C2c3sccc3CCC2CC1=O (centres undefined) | – | – | 24 | 5.20 | 37 | – | – | – | inactive | 36 | – | – | –
O=C1CC2CCc3sccc3C2=NN1CCCCN1CCN(Cc2ccccc2)CC1 (centres undefined) | – | – | – | 6.07 | – | – | – | 5.48 | – | – | – | – | –
